Activity calls are given as the source filed them. The rule behind the calls is not given here.
Columns and labels:
[1] = target: Growth/differentiation factor 8 (Homo sapiens) (UniProt O14793); assay: Inactivation of human recombinant Myostatin expressed in Escherichia coli cells at 300 nM incubated with luciferase reporter transfected HEK293 cells for 4 hrs by luciferase reporter gene assay
[2] = target: Growth/differentiation factor 8 (Homo sapiens) (UniProt O14793); assay: Photo-oxygenation of human recombinant Myostatin expressed in Escherichia coli cells assessed as oxygen adduct formation in myostatin peak fragment 40-54 at 3 uM measured after photoirradiation for 30 mins using LED by MALDI-TOF-MS analysis
Summary of the method: (§1)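 Myostatin stock (8 μM in 1 mM HCl) diluted to 1 μM in 10 mM phosphate, pH 7.4. Functionalized peptide (final 3 μM) or methylene blue (final 1 μM) added. Irradiated 30 min with 730 nm LED (14 mW) at room temperature. Then 50 mM DTT reduction (37 °C, 0.5 h), Lys-C digestion (1/20 w/w, 37 °C, 2.5 h), ZipTip desalting, MALDI-TOF MS of fragments.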

[3] = target: Growth/differentiation factor 8 (Homo sapiens) (UniProt O14793); assay: Photo-oxygenation of human recombinant Myostatin expressed in Escherichia coli cells assessed as oxygen adduct formation in myostatin peak fragment 55-78 at 3 uM measured after photoirradiation for 30 mins using LED by MALDI-TOF-MS analysis
Summary of the method: as §1

[4] = target: Growth/differentiation factor 8 (Homo sapiens) (UniProt O14793); assay: Photo-oxygenation of human recombinant Myostatin expressed in Escherichia coli cells assessed as oxygen adduct formation in myostatin peak fragment 79-90 at 3 uM measured after photoirradiation for 30 mins using LED by MALDI-TOF-MS analysis
Summary of the method: as §1

[5] = target: Amyloid-beta precursor protein (Homo sapiens) (UniProt P05067); assay: Photo-oxygenation of human Amyloid beta (1 to 42) assessed as oxygen adduct formation at 3 uM measured after photoirradiation for 30 mins using LED by MALDI-TOF-MS analysis
Chain of Amyloid-beta precursor protein (Homo sapiens) (P05067 whole entry): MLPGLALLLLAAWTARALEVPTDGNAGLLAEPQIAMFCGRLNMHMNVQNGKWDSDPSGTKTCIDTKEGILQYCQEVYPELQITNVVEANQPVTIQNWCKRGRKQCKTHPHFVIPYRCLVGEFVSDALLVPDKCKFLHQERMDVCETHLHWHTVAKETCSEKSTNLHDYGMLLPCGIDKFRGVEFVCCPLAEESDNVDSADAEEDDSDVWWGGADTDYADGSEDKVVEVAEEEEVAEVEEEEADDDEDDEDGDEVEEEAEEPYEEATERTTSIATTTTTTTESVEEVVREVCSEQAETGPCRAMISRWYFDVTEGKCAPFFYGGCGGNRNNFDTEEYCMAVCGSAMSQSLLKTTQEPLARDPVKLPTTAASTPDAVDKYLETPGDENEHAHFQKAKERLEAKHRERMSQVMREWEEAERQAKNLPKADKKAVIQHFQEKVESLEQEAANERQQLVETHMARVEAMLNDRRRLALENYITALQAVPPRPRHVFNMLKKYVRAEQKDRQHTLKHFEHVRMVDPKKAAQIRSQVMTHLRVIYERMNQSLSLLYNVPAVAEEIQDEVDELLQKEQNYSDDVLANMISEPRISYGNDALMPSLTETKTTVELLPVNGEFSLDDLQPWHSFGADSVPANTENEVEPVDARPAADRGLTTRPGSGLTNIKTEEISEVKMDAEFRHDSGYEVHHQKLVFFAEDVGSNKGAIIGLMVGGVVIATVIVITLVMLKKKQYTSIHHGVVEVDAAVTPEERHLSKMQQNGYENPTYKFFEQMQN
Summary of the method: (§2)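 Aβ1-42 formed in situ from isopeptide stock (250 μM in 0.1% TFA, ultracentrifuged), diluted to 20 μM in 10 mM phosphate, pH 7.4. Functionalized peptide (final 3 μM) or methylene blue (final 1 μM) added. Irradiated with 730 nm LED (14 mW, 3–5 cm) at room temperature. Reduced with 50 mM DTT (37 °C, 0.5 h), Lys-C digested (1/20 w/w, 37 °C, 2.5 h), desalted, analysed by MALDI-TOF MS.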

HEK293 [6] = assay: Phototoxicity against human HEK293 cells assessed as reduction in cell viability at 3 uM photoirradiated for 30 mins using LED followed by incubation with compound for 24 hrs by WST-1 assay; type: toxicity, cell-based; settings: hek293, 24.5 h, time 1470 min
Summary of the method: (§3)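 HEK293 cells grown in DMEM with 10% FBS and non-essential amino acids at 37 °C, 5% CO2, seeded 2.0×10^4 cells/well. After 48 h, medium switched to serum- and phenol red-free DMEM containing 3 μM peptide or methylene blue. Cells irradiated with LED (λmax 730 nm, 30 min), then incubated 24 h. Viability read by WST-1; Student's t-test.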

[7] = target: Growth/differentiation factor 8 (Homo sapiens) (UniProt O14793); assay: Photo-oxygenation of human recombinant Myostatin expressed in Escherichia coli cells assessed as oxygen adduct formation at 1 uM measured after photoirradiation for 30 mins using LED by MALDI-TOF-MS analysis
Summary of the method: as §1

[8] = target: Amyloid-beta precursor protein (Homo sapiens) (UniProt P05067); assay: Photo-oxygenation of human Amyloid beta (1 to 42) assessed as oxygen adduct formation at 1 uM measured after photoirradiation for 30 mins using LED by MALDI-TOF-MS analysis
Summary of the method: as §2

[9] = Phototoxicity against human HEK293 cells assessed as cell viability at 3 uM photoirradiated for 30 mins using LED followed by incubation with compound for 24 hrs by WST-1 assay; type: toxicity, cell-based; settings: time 1470 min, read-out: Activity
Summary of the method: as §3

HEK293 [10] = assay: Cytotoxicity against human HEK293 cells assessed as reduction in cell viability at 3 uM incubated for 24 hrs by WST-1 assay; type: toxicity, cell-based; settings: hek293, 24 h
[11] = system: chymotrypsin (Bos taurus); assay: Stability of the compound assessed as chymotrypsin (bovine pancreas)-mediated drug degradation by measuring residual ratio at 100 uM measured after 1 hr by HPLC analysis
[12] = target: T1, Growth/differentiation factor 8 (Homo sapiens, UniProt O14793); assay: Photo-oxygenation mediated inactivation of human recombinant Myostatin expressed in Escherichia coli cells photoirradiated for 30 mins using LED followed by incubation with luciferase reporter transfected HEK293 cells for 4 hrs by luciferase reporter gene assay
T1 sequence (O14793 whole entry): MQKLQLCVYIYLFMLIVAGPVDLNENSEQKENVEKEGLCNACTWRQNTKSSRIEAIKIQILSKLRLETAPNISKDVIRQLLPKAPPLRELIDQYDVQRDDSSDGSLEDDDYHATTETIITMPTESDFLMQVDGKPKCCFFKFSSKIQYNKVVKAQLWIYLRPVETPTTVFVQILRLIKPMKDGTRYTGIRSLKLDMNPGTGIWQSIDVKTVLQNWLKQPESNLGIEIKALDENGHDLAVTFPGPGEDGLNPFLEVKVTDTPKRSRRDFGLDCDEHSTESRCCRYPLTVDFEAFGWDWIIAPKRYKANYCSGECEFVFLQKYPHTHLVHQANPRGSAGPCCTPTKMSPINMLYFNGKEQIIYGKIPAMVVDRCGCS
Summary of the method: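 Myostatin (1 μM in 10 mM phosphate, pH 7.4, with or without peptide) diluted in serum-free DMEM to 0.6 nM, irradiated at 730 nm for 30 min, then added to HEK293 cells. Cells were transfected 24 h with SBE-luc2P reporter plus TK-Renilla control, then held 8 h in serum/phenol red-free DMEM. Exposure 4 h, PBS wash, dual-luciferase read-out. Triplicate, mean ± s.d. (n = 3), Tukey's test.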

trypsin (Sus scrofa) = assay: Stability of the compound assessed as trypsin (porcine pancreas)-mediated drug degradation at 100 uM measured after 3 hrs by MALDI-TOF-MS analysis
[13] = system: chymotrypsin (Bos taurus); assay: Stability of the compound assessed as chymotrypsin (bovine pancreas)-mediated drug degradation by measuring cleavage at Tyr7-Ser8 residue at 100 uM measured for 3 hrs by MALDI-TOF-MS analysis
[14] = system: chymotrypsin (Bos taurus); assay: Stability of the compound assessed as chymotrypsin (bovine pancreas)-mediated drug degradation by measuring cleavage at Leu21-Arg22 residue at 100 uM measured for 3 hrs by MALDI-TOF-MS analysis

| Compound | Activity [2] | Activity [3] | Activity [4] | Activity [5] | Activity (HEK293 [6]) | other results |
| --- | --- | --- | --- | --- | --- | --- |
| CC[C@@H](C)[C@@H](NC(=O)[C@@H](CCCNC(=N)N)NC(=O)[C@@H](CCc1ccccc1)NC(=O)[C@H](NC(=O)[C@@H](CCCCN)NC(=O)[C@H](NC(=O)[C@@H](CCCNC(=N)N)NC(=O)[C@H](NC(=O)[C@@H](Cc1ccc2ccccc2c1)NC(=O)[C@@H](CCCNC(=N)N)NC(=O)[C@@H](CCCCN)NC(=O)[C@H](NC(=O)[C@@H](CCCNC(=N)N)NC(=O)[C@H](N)CC(C)C)C1CCCCC1)[C@H](C)CC)C1CCCCC1)[C@H](C)CC)C(=O)N[C@H](Cc1ccc(O)cc1)C(=O)N[C@H](CCc1ccccc1)C(N)=O | – | – | – | – | – | inhibition [1]: Active |
| CC[C@@H](C)[C@@H](NC(=O)[C@@H](Cc1cn(CCN2CCCc3cc(/C=C/C4=C(Br)C(/C=C/c5cc6c7c(c5)CCCN7CCC6)=[O+][B-](F)(C(F)(F)F)O4)ccc32)nn1)NC(=O)[C@@H](CCc1ccccc1)NC(=O)[C@H](NC(=O)[C@@H](CCCCN)NC(=O)[C@H](NC(=O)[C@@H](CCCNC(=N)N)NC(=O)[C@H](NC(=O)[C@@H](Cc1ccc2ccccc2c1)NC(=O)[C@@H](CCCNC(=N)N)NC(=O)[C@@H](CCCCN)NC(=O)[C@H](NC(=O)[C@@H](CCCNC(=N)N)NC(=O)[C@H](N)CC(C)C)C1CCCCC1)[C@H](C)CC)C1CCCCC1)[C@H](C)CC)C(=O)N[C@H](Cc1ccc(O)cc1)C(=O)N[C@H](CCc1ccccc1)C(N)=O (stereo not given in full) | inactive | Active | Active | inactive | Non-Toxic | – |
| CC[C@@H](C)[C@@H](NC(=O)[C@@H](CCCNC(=N)N)NC(=O)[C@@H](CCc1ccccc1)NC(=O)[C@H](NC(=O)[C@@H](CCCCN)NC(=O)[C@H](NC(=O)[C@@H](Cc1cn(CCN2CCCc3cc(/C=C/C4=C(Br)C(/C=C/c5cc6c7c(c5)CCCN7CCC6)=[O+][B-](F)(C(F)(F)F)O4)ccc32)nn1)NC(=O)[C@H](NC(=O)[C@@H](Cc1ccc2ccccc2c1)NC(=O)[C@@H](CCCNC(=N)N)NC(=O)[C@@H](CCCCN)NC(=O)[C@H](NC(=O)[C@@H](CCCNC(=N)N)NC(=O)[C@H](N)CC(C)C)C1CCCCC1)[C@H](C)CC)C1CCCCC1)[C@H](C)CC)C(=O)N[C@H](Cc1ccc(O)cc1)C(=O)N[C@H](CCc1ccccc1)C(N)=O (stereo not given in full) | inactive | Active | Active | inactive | Non-Toxic | – |
| CC[C@@H](C)[C@@H](NC(=O)[C@@H](CCCNC(=N)N)NC(=O)[C@@H](CCc1ccccc1)NC(=O)[C@H](NC(=O)[C@@H](CCCCN)NC(=O)[C@H](NC(=O)[C@@H](CCCNC(=N)N)NC(=O)[C@H](NC(=O)[C@@H](Cc1ccc2ccccc2c1)NC(=O)[C@@H](CCCNC(=N)N)NC(=O)[C@@H](Cc1cn(CCN2CCCc3cc(/C=C/C4=C(Br)C(/C=C/c5cc6c7c(c5)CCCN7CCC6)=[O+][B-](F)(C(F)(F)F)O4)ccc32)nn1)NC(=O)[C@H](NC(=O)[C@@H](CCCNC(=N)N)NC(=O)[C@H](N)CC(C)C)C1CCCCC1)[C@H](C)CC)C1CCCCC1)[C@H](C)CC)C(=O)N[C@H](Cc1ccc(O)cc1)C(=O)N[C@H](CCc1ccccc1)C(N)=O (stereo not given in full) | inactive | Active | Active | inactive | Non-Toxic | – |
| CN(C)c1ccc2nc3ccc(=[N+](C)C)cc-3sc2c1 [METHYLENE BLUE ANHYDROUS] | – | – | – | – | – | Activity [7]: Active; Activity [8]: Active; viability at 24.5 h, 3 µM [9]: 21% |
| CN(C)c1ccc2nc3ccc(N(C)C)cc3[s+]c2c1.[Cl-] [METHYLENE BLUE ANHYDROUS] | – | – | – | – | – | Activity (HEK293 [10]): Non-Toxic |
| CC[C@@H](C)[C@@H](NC(=O)[C@@H](CCCNC(=N)N)NC(=O)[C@@H](CCc1ccccc1)NC(=O)[C@H](NC(=O)[C@@H](CCCCN)NC(=O)[C@H](NC(=O)[C@@H](CCCNC(=N)N)NC(=O)[C@H](NC(=O)[C@@H](Cc1ccc2ccccc2c1)NC(=O)[C@@H](CCCNC(=N)N)NC(=O)[C@@H](CCCCN)NC(=O)[C@H](NC(=O)[C@@H](CCCNC(=N)N)NC(=O)[C@H](N)CC(C)C)C1CCCCC1)[C@H](C)CC)C1CCCCC1)[C@H](C)CC)C(=O)N[C@H](Cc1ccc(O)cc1)C(=O)N[C@H](Cc1cn(CCN2CCCc3cc(/C=C/C4=C(Br)C(/C=C/c5cc6c7c(c5)CCCN7CCC6)=[O+][B-](F)(C(F)(F)F)O4)ccc32)nn1)C(N)=O (stereo not given in full) | inactive | Active | Active | inactive | Non-Toxic | – |
| CC[C@H](C)[C@H](NC(=O)[C@H](C)NC(=O)[C@H](CCC(=O)O)NC(=O)[C@@H](NC(=O)[C@H](CCCNC(=N)N)NC(=O)[C@H](CO)NC(=O)[C@H](Cc1ccc(O)cc1)NC(=O)[C@H](CCCNC(=N)N)NC(=O)[C@@H](NC(=O)[C@H](CC(N)=O)NC(=O)[C@H](CCC(N)=O)NC(=O)[C@H](CCCNC(=N)N)NC(=O)CC(c1ccccc1)c1ccccc1)[C@@H](C)O)[C@@H](C)CC)C(=O)N[C@@H](CCCCN)C(=O)N[C@H](C(=O)N[C@@H](Cc1cn(CCN2CCCc3cc(/C=C/C4=C(Br)C(/C=C/c5cc6c7c(c5)CCCN7CCC6)=[O+][B-](F)(C(F)(F)F)O4)ccc32)nn1)C(=O)N[C@H](C(=O)N[C@@H](CC(C)C)C(=O)N[C@@H](CO)C(=O)N[C@@H](CCCCN)C(=O)N[C@@H](CC(C)C)C(=O)N[C@@H](CCCNC(=N)N)C(=O)N[C@@H](CC(C)C)C(=O)O)[C@@H](C)CC)[C@@H](C)CC (stereo not given in full) | – | – | – | – | – | remaining at 1 h, 100 µM [11]: 13%; IC50 [12]: 2.1 nM; Stability (trypsin (Sus scrofa)): Unstable; Stability [13]: Unstable; Stability [14]: Unstable |

Source: ChEMBL document CHEMBL5230177, “Inactivation of myostatin by photooxygenation using functionalized d-peptides” (RSC Med Chem, 2023)
